High-throughput results from PubChem BioAssay.
The list is not random: actives were taken first. Their share in the collection is about 1.9%.
p-CIP stab down: p/CIP protein destabilization. decrease of EGFP signal, % at 10 µM. 290,000 compounds, 0.01% hits. F442A p/CIP-EGFP cells, EGFP fluorescence, 16 h;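 active means EGFP signal decrease of at least 30% at 10 µM or well 3 SD below plate mean, unless failing retest; inactive means the rest, including hits failing retest or dose response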
Target sequence (Q05BA5 1-1403): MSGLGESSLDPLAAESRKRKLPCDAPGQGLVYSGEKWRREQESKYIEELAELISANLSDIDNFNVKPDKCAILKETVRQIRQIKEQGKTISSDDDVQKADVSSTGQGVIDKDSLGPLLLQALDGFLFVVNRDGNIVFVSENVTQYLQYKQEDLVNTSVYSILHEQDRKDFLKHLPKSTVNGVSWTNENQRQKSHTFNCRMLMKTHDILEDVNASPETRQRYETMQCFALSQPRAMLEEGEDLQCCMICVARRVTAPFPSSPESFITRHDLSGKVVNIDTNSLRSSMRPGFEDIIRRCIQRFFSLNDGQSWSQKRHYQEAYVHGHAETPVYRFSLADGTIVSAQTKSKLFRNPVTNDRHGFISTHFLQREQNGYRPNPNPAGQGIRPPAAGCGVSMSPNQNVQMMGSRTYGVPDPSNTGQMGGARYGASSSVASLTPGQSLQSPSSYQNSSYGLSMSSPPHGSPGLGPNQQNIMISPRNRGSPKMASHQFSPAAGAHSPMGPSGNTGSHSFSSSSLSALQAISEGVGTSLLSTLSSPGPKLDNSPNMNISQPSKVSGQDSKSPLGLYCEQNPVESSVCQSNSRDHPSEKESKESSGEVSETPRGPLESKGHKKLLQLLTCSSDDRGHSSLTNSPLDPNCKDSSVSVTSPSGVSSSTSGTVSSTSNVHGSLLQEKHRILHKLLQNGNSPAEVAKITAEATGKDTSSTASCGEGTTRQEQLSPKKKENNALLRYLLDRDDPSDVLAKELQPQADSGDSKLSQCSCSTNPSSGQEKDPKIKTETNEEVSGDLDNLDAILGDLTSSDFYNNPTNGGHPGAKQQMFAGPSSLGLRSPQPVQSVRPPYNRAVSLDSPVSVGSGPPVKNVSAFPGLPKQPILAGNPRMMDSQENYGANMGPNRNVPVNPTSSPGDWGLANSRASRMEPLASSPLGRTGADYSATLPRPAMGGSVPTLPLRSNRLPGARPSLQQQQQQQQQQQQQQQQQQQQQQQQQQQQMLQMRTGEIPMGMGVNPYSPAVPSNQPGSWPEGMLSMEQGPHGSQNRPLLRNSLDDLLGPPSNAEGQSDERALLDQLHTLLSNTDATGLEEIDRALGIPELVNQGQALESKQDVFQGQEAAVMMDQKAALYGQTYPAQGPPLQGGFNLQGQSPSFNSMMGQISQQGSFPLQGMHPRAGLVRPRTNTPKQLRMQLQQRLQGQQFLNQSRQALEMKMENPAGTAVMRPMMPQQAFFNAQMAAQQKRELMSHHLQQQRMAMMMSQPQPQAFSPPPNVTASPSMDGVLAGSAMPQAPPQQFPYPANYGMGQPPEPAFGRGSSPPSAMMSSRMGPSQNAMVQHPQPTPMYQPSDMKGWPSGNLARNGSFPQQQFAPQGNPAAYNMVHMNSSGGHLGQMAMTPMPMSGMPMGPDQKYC
IMP-1 inh: inhibitors of Pseudomonas aeruginosa IMP-1 metallo-beta-lactamase | purified IMP-1, nitrocefin hydrolysis, epi-absorbance fluorescence | inhibition, % at 5.6 µM | 290,000 compounds, 0.45% hits | AID 1556;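 active means inhibition above the mean plus 3 SD of all compounds in the same screening run, cut at about 4.5% in these data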;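 further: 0% = IMP-1 with DMSO and 100% = DMSO wells lacking enzyme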
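System: purified recombinant IMP-1 beta-lactamase. Medium: Zinc- and detergent-supplemented HEPES buffer, pH 7.1. Compound: one 5.6 µM dose […]. Schedule: 15 min preincubation plus 25 min reaction at 25 °C. Technique: Epi-absorbance fluorescence, 480 nm excitation, 530 nm emission.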
CTSL1 counter: cathepsin L1 inhibition, PFM18AAP counter-screen. 300,000 compounds, 0.49% hits. inhibition, % at 5.96 µM. recombinant F. hepatica cathepsin L1, Z-Leu-Arg-MCA fluorescence;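 active means inhibition above the mean of all tested compounds plus 3 SD, set per screening campaign, cut at about 17% in these data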;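 further: 0% = plate median of test compound wells and 100% = 1 µM Z-Phe-Ala-diazomethylketone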
VIM-2 inhibitor: blocks Pseudomonas aeruginosa VIM-2 metallo-beta-lactamase; purified VIM-2, nitrocefin hydrolysis, epi-absorbance fluorescence; 290,000 compounds, 0.89% hits; inhibition, % at 5.6 µM; AID 1527;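 active means inhibition above the mean of all tested compounds plus 3 SD, cutoff set per screening run, cut at about 7.5% in these data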;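 further: red hydrolysis product quenches plate fluorescence so inhibitors raise well fluorescence; 0% = enzyme with DMSO and 100% = DMSO without enzyme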
UBC9 SUMO inh: blocks human SUMOylation mediated by UBC9 | P63279 | HTRF SUMOylation assay, SAE1/SAE2 + UBC9, in vitro | inhibition, % at 35 µM | 290,000 compounds, 0.36% hits; in the data active means inhibition above about 50%, passing the limit was not always enough
T cell modulator: T cell immune modulators affecting CD8 T cell-vesicle binding. 2C CD8+ T cell-vesicle binding, flow cytometry; active compounds read low. response (vesicle binding), % at 7 µM. 330,000 compounds, 0.068% hits. AID 2052;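 active means response, share of CD8 T cells binding vesicles, and their 90th percentile fluorescence all below set limits, cut at about 80% in these data, passing the limit was not always enough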;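 further: values below 100% mean blocked vesicle binding to the CD8+ T cells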
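Benchmarks: naked versus QL9-loaded vesicles / Assay system: purified 2C TCR transgenic mouse naive CD8+ T cells / Technique: high-throughput flow cytometry with anti-B7-1 and anti-CD8 staining / Timing: Cell–vesicle co-incubation 1.5 h at 37 °C, staining 20 min on ice / Read-out: percent CD8+ FL2 mean versus row control / Probe or stimulus: QL9-loaded Drosophila micro-vesicles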
Numbers without * were called inactive; i = inactive; . = no result given; ! = not active in a repeat.

SMILES	p-CIP stab down	IMP-1 inh	CTSL1 counter	VIM-2 inhibitor	UBC9 SUMO inh	T cell modulator
CCn1c(SC(=O)NC2CCCCC2)nnc1-c1cccs1	-2	-4	55*	11*	18	147
NC(=O)c1sc(=S)n2c1[nH]c(=O)c1sccc12	-19	-1	1	8.2*	9	221
Cc1ccc(-n2nc3c(c2NC(=O)c2c(-c4ccccc4Cl)noc2C)CSC3)cc1	2	-5	3	-4	4	258
COC(=O)c1[nH]c2ccc(Cl)cc2c1NC(=O)CCN1CCN(C2CCCCC2)CC1	5	8.0*	5	-2	7	276
CCn1c(N2CCN(C(=S)NCCc3ccccc3)CC2)nc2ccccc21	8	-3	-1	-3	-21	414
CC(=O)NNC(=O)c1sc(=S)n2c1[nH]c(=O)c1sccc12	-4	-1	3	23*	-3	189
CCOC(=O)C(=CNc1ccc(S(N)(=O)=O)cc1)C(=O)OCC	-4	-3	4	-3	8	54
Cn1ncc(N=Cc2ccc([N+](=O)[O-])cc2)c1C(=O)Nc1ccccc1	-5	-2	-1	-2	18	228
O=C(CNC(=O)c1cccc(F)c1)OCC(=O)N1CCCc2ccccc21	-14	-4	20*	-6	-6	320
O=C(/C=C/c1ccccc1)Nc1cc(S(=O)(=O)N2CCOCC2)ccc1N1CCCC1	-7	-2	-1	-1	14	264
O=C(NCC(=O)N1CCOCC1)c1ccc(Cl)cc1	-10	-1	1	-2	-5	518
N#Cc1ccsc1NC(=O)C1CCN(S(=O)(=O)c2cccs2)CC1	.	.	0	.	.	206
CCOC(=O)N1CCN(C(=O)c2ccc(CS(=O)Cc3ccc(C)cc3)o2)CC1 (stereo not given)	-8	-4	0	-2	2	43*
COc1ccc(/C=C/c2nc3ccccc3c(=O)n2-c2cccc(C(=O)O)c2)cc1	1	-2	19*	-2	3	284
O=C(Nc1cccc(C(F)(F)F)c1)C1CCN(S(=O)(=O)c2ccc(N3CCCC3=O)cc2)CC1	-14	-2	12	-2	-4	759
Cc1cccc(C)c1OCC(=O)N/N=C/C=C/c1ccco1	-3	-2	6	-3	55*	228
Nc1ccc(-c2nc3ccccc3o2)cc1	-3	-3	1	0	21	318
COc1ccc(-c2nnc3ccc(SCC(=O)N4CCOCC4)nn23)cc1	-3	.	4	.	16	676
CCS(=O)(=O)c1ccc2oc(SCC(=O)c3c(N)n(C4CC4)c(=O)[nH]c3=O)nc2c1	.	.	.	.	.	431
COC(=O)c1ccc(NC(=O)C(=O)NCC2CCCO2)cc1 (stereo not given)	0	-2	17*	-2	9	961
Cc1ccccc1C(=O)OCc1nnc(-c2ccc(Cl)cc2)o1	2	-2	-3	-3	-10	444
Cc1ccccc1-n1nc2c(c1NC(=O)c1c(-c3ccccc3Cl)noc1C)CSC2	-9	44*	-2	-2	0	254
CN1C(=O)N(C)c2cccc3cccc1c23	-1	-2	2	9.3*	8	i
COc1cc(-c2cc(=O)c3ccccc3o2)ccc1O	2	-2	14	9.5*	2	149
Cc1ccc2c(CN3CCN(CCO)CC3)cc(=O)oc2c1C	-7	-2	3	9.9*	22	.
SMILES	p-CIP stab down	IMP-1 inh	CTSL1 counter	VIM-2 inhibitor	UBC9 SUMO inh	T cell modulator
COc1ccc(-c2cc(C(F)(F)F)nc(-n3cncn3)n2)cc1	-8	-2	-1	11*	27	511
CCCCN1C(=O)C(=O)N(CC(=O)Nc2sc(C)c(C)c2C(=O)OC)C1=O	.	.	.	.	.	656
O=C(Nc1ccc(-c2nc3ccccc3[nH]2)cc1)c1ccc2c(c1)OCO2	5	28*	3	0	2	655
CCOC(=O)c1sc(-c2ccc(C(F)(F)F)cc2)nc1O	1	4.9*	2	-1	38	545
CCN(Cc1ccncc1)Cc1cn(C)nc1-c1ccc(Oc2ccccc2)cc1	-10	-1	1	-4	2	89
COc1ccc(OC)c(/C=N/N2CCN(c3ccc(Cl)cc3)CC2)c1	-12	0	1	-2	2	57
COc1ccc(-c2cc(=O)c3c(OC)c(OC)c(OC)c(OC)c3o2)cc1OC	-10	-1	1	10*!	20	753
O=C(NCc1ccccc1)c1sc(=S)n2c1[nH]c(=O)c1ccccc12	-4	-2	-1	-1	4	719
Cc1ccc(OCc2nc(C#N)c(N3CCCCC3)o2)cc1	-18	-2	0	-3	-4	922
CCOC(=O)C(=CNc1ccc(NC2=NCC(C)(C)S2)cc1)C(=O)OCC	-10	-5	0	10*	4	891
O=C1Nc2ccc(Br)cc2C12NNc1ccccc1O2 (stereo not given)	-16	-3	4	-2	-26	822
O=C1N=C(N2CCCCC2)S/C1=C\c1ccc(Br)cc1	9	4.7*	-3	3	15	269
CCOC(=O)c1c2ccccc2[n+]([O-])n1[C@@H](C)C(N)=O	.	.	4	.	.	590
NC(=O)CC(NC(=O)Cc1cccc2ccccc12)c1ccc(NC2CCCCCC2)c([N+](=O)[O-])c1 (stereo not given)	-3	.	1	.	61*	834
COc1ccccc1C(=O)n1nc(-c2ccco2)nc1SC	17	-1	2	-2	-5	28*
CN(C)c1ccc(C(C(=O)NCC2CCCO2)N(Cc2ccccc2)C(=O)c2snc(C(N)=O)c2N)cc1 (stereo not given)	-2	-2	-2	-3	0	422
CCOc1ccccc1-c1nc(CN2CCCN(C(=O)c3ccco3)CC2)c(C)o1	7	-3	0	-1	9	123
O=C(CNC(=O)c1ccccc1F)OCC(=O)N1CCCc2ccccc21	-2	0	1	1	-9	248
CCOC(=O)c1sc(=NC(=O)c2c(F)cccc2F)n(C)c1C	-2	-2	18*	-2	5	233
O=C(Oc1ccccc1)c1c(Cl)cccc1P(=O)(O)O	-6	1	-1	8.5*	27	374
O=C(CSc1nnc2ncccn12)Nc1cccc2ccccc12	-7	-2	1	0	7	257
